Laboratory results taken from ChEMBL document CHEMBL5724801, “EUbOPEN Chemogenomics Library - Multiplex” (2024).
Values joined by “and” are separate entries in the source; they are usually repeats but may differ in a detail not shown here. Equal entries are not always repeated.

Tested on: Fibroblast
Test: Multiplex assay against human fibroblast
Type: toxicity, cell-based
Outline: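 Hoechst33342, BioTracker Green Microtubule Cytoskeleton Dye, MitoTracker Red and Annexin V Alexa Fluor 680 were added to live cells at seeding, and imaging on a CQ1 microscope at 37°C and 5% CO2 followed compound addition. Gating by CellPathfinder machine learning separated cells into Hoechst high-intensity objects or normal cells, then normal cells into healthy, pyknosed or fragmented nuclei, then pyknosed cells into mitotic or apoptotic. Per cents of healthy-nucleus cells are reported for the tubulin, mitochondrial-mass and membrane-permeability phenotypes.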

[1] = 12 h, 1 µM, compound concentration 1 uM
[2] = 12 h, 10 µM, compound concentration 10 uM
[3] = 24 h, 1 µM, compound concentration 1 uM
[4] = 24 h, 10 µM, compound concentration 10 uM
[5] = 48 h, 1 µM, compound concentration 1 uM
[6] = 48 h, 10 µM, compound concentration 10 uM

## O=C1c2c(Br)c(Br)c(Br)c(Br)c2C(=O)N1c1ncc[nH]1
[1]
  Population Apoptotic (%): 13.21% and 28%
  Population Fragmented Nuclei (%): 9.34% and 7.04%
  Population Healthy Nuclei (%): 61.54% and 81.22%
  Population Hoechst High Intensity Objects (%): 0%
  Population Membrane Permeable-Phenotype (%): 4.46% and 1.16%
  Population Mitochondria Different-Phenotype (%): 9.82% and 9.25%
  Population Mitotic Cells (%): 86.79% and 72%
  Population Normal (%): 100%
  Population Pyknosed Nuclei (%): 29.12% and 11.74%
  Population Tubulin-Different-Phenotype (%): 16.96% and 14.45%
  Total Cell Count: 182 and 213
[2]
  Population Apoptotic (%): 10.81% and 15.56%
  Population Fragmented Nuclei (%): 9.5% and 3.32%
  Population Healthy Nuclei (%): 69.83% and 75.36%
  Population Hoechst High Intensity Objects (%): 0%
  Population Membrane Permeable-Phenotype (%): 6.4% and 1.89%
  Population Mitotic Cells (%): 89.19% and 84.44%
  Population Normal (%): 100%
  Population Pyknosed Nuclei (%): 20.67% and 21.33%
  Population Tubulin-Different-Phenotype (%): 10.4% and 27.67%
  Total Cell Count: 179 and 211
[3]
  Population Fragmented Nuclei (%): 11.34% and 5.44%
  Population Healthy Nuclei (%): 70.62% and 82.01%
  Population Hoechst High Intensity Objects (%): 0%
  Population Membrane Permeable-Phenotype (%): 5.84% and 4.08%
  Population Mitochondria Different-Phenotype (%): 7.3% and 2.55%
  Population Mitotic Cells (%): 91.43% and 60%
  Population Normal (%): 100%
  Population Pyknosed Nuclei (%): 18.04% and 12.55%
  Population Tubulin-Different-Phenotype (%): 16.06% and 11.73%
  Total Cell Count: 194 and 239
[4]
  Population Apoptotic (%): 11.11% and 20%
  Population Fragmented Nuclei (%): 13.13% and 3.29%
  Population Healthy Nuclei (%): 73.23% and 84.98%
  Population Hoechst High Intensity Objects (%): 0%
  Population Membrane Permeable-Phenotype (%): 3.45% and 5.52%
  Population Mitochondria Different-Phenotype (%): 4.14% and 7.18%
  Population Mitotic Cells (%): 88.89% and 80%
  Population Normal (%): 100%
  Population Pyknosed Nuclei (%): 13.64% and 11.74%
  Population Tubulin-Different-Phenotype (%): 11.72% and 23.2%
  Total Cell Count: 198 and 213
[5]
  Population Fragmented Nuclei (%): 10% and 10.04%
  Population Healthy Nuclei (%): 84.21% and 84.56%
  Population Hoechst High Intensity Objects (%): 0%
  Population Membrane Permeable-Phenotype (%): 0.62% and 1.83%
  Population Mitotic Cells (%): 63.64% and 92.86%
  Population Normal (%): 100%
  Population Pyknosed Nuclei (%): 5.79% and 5.41%
  Population Tubulin-Different-Phenotype (%): 6.88% and 17.81%
  Total Cell Count: 190 and 259
[6]
  Population Fragmented Nuclei (%): 12.8% and 3.12%
  Population Healthy Nuclei (%): 85.31% and 89.29%
  Population Hoechst High Intensity Objects (%): 0%
  Population Membrane Permeable-Phenotype (%): 1.11% and 2%
  Population Normal (%): 100%
  Population Pyknosed Nuclei (%): 1.9% and 7.59%
  Total Cell Count: 211 and 224

## Cc1onc(-c2ccccc2Cl)c1C(=O)N(C)c1ccc(Cl)cc1
[1]
  Population Apoptotic (%): 60% and 35%
  Population Fragmented Nuclei (%): 17% and 22%
  Population Healthy Nuclei (%): 68% and 50%
  Population Hoechst High Intensity Objects (%): 7% and 9%
  Population Membrane Permeable-Phenotype (%): 0% and 6%
  Population Mitochondria Different-Phenotype (%): 7% and 8%
  Population Mitotic Cells (%): 39% and 65%
  Population Normal (%): 92% and 90%
  Population Pyknosed Nuclei (%): 13% and 27%
  Population Tubulin-Different-Phenotype (%): 23% and 63%
  Total Cell Count: 178 and 161
[2]
  Population Apoptotic (%): 36% and 37%
  Population Fragmented Nuclei (%): 16% and 24%
  Population Healthy Nuclei (%): 70% and 48%
  Population Hoechst High Intensity Objects (%): 2% and 3%
  Population Membrane Permeable-Phenotype (%): 2% and 5%
  Population Mitochondria Different-Phenotype (%): 6% and 11%
  Population Mitotic Cells (%): 63% and 62%
  Population Normal (%): 97% and 96%
  Population Pyknosed Nuclei (%): 13% and 27%
  Population Tubulin-Different-Phenotype (%): 29% and 64%
  Total Cell Count: 144 and 151
[3]
  Population Apoptotic (%): 44% and 39%
  Population Fragmented Nuclei (%): 18% and 22%
  Population Healthy Nuclei (%): 65% and 54%
  Population Hoechst High Intensity Objects (%): 7% and 12%
  Population Membrane Permeable-Phenotype (%): 0% and 8%
  Population Mitochondria Different-Phenotype (%): 1% and 4%
  Population Mitotic Cells (%): 55% and 60%
  Population Normal (%): 92% and 87%
  Population Pyknosed Nuclei (%): 16% and 23%
  Total Cell Count: 178 and 182
[4]
  Population Apoptotic (%): 20% and 54%
  Population Fragmented Nuclei (%): 16% and 21%
  Population Healthy Nuclei (%): 76% and 55%
  Population Hoechst High Intensity Objects (%): 2% and 4%
  Population Membrane Permeable-Phenotype (%): 1% and 6%
  Population Mitochondria Different-Phenotype (%): 4% and 6%
  Population Mitotic Cells (%): 80% and 45%
  Population Normal (%): 97% and 95%
  Population Tubulin-Different-Phenotype (%): 32% and 59%
  Total Cell Count: 134 and 149
[5]
  Population Apoptotic (%): 76% and 48%
  Population Fragmented Nuclei (%): 26% and 28%
  Population Healthy Nuclei (%): 62% and 54%
  Population Hoechst High Intensity Objects (%): 9% and 11%
  Population Membrane Permeable-Phenotype (%): 0% and 10%
  Population Mitochondria Different-Phenotype (%): 1% and 6%
  Population Mitotic Cells (%): 23% and 51%
  Population Normal (%): 90% and 88%
  Population Pyknosed Nuclei (%): 10% and 17%
  Population Tubulin-Different-Phenotype (%): 22% and 51%
  Total Cell Count: 185 and 188
[6]
  Population Apoptotic (%): 44% and 65%
  Population Fragmented Nuclei (%): 25% and 31%
  Population Healthy Nuclei (%): 68% and 55%
  Population Hoechst High Intensity Objects (%): 4% and 1%
  Population Membrane Permeable-Phenotype (%): 0% and 8%
  Population Mitochondria Different-Phenotype (%): 3% and 6%
  Population Mitotic Cells (%): 55% and 35%
  Population Normal (%): 95% and 98%
  Population Pyknosed Nuclei (%): 6% and 12%
  Population Tubulin-Different-Phenotype (%): 34% and 53%
  Total Cell Count: 141 and 166
